Most compounds without a hit are left out; they make up all but 2.6% or so of the library.
ERAP1 inh: human ERAP1 aminopeptidase inhibitors, primary screen, biochemical, single point, plate reader | Endoplasmic reticulum aminopeptidase 1 (Homo sapiens), Q9NZ08 | recombinant ERAP1, Leu-AMC fluorescence, 60 min | inhibition, % at 10.7 µM | 0.15% of 340,000 active | AID 652197, 2013;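 active means mean replicate inhibition of at least 30%, or all replicates individually reaching that 30% level; inactive means mean below 30% and not every replicate reaching it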;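 further: 0% = neutral control wells and 100% = L-leucinethiol positive control wells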
Target sequence (Q9NZ08 whole entry, looked up): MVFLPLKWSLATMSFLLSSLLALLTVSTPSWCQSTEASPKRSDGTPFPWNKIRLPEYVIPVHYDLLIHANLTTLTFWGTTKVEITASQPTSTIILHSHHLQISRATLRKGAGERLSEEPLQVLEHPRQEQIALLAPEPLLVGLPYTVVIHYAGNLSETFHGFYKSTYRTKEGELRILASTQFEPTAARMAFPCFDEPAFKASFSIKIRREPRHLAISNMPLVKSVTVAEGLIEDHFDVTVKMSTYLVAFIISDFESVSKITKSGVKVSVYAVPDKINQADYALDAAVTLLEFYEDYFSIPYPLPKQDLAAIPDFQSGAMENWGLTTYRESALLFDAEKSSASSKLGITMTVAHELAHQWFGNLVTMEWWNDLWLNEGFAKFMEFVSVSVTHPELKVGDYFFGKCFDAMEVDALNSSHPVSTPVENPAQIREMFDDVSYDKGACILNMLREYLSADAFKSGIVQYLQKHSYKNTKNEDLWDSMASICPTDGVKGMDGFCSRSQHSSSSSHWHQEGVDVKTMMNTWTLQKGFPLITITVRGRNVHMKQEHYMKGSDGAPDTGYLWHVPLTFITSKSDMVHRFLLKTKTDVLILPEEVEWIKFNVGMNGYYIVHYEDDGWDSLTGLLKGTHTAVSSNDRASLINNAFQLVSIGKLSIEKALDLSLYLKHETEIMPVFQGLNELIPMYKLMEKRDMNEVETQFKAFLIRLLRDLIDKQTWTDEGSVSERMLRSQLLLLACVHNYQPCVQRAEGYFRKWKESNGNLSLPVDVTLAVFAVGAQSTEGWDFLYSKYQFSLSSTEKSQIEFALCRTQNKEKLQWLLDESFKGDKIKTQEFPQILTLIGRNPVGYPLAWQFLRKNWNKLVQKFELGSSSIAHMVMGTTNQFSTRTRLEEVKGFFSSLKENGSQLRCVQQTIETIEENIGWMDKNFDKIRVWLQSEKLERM
miR122 inh: miR-122 Renilla sensor signal increase in Huh7, primary screen, miR-122 inhibitor project, cell-based, single point, plate reader. AID 602342, 2012. Huh7 miR-122 Renilla luciferase sensor, 48 h; neutral wells = 0, positive control = 100. activation (reporter increase), % at 12.5 µM. 0.3% of 340,000 active;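 active means mean replicate activation score at least 90 and every replicate individually at or above 90; inconclusive means only one of the two criteria met; inactive means neither criterion met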;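 further: higher luciferase means less miR-122 activity so hits act as miR-122 inhibitors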
GSIS activator: GLuc luminescence reporter in INS-1E cells, primary screen for activators of glucose-dependent secretion of insulin. INS-1E GLuc reporter insulin secretion, 2-3 h. activation, % at 16.6 µM. 0.61% of 370,000 active;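 active means lowest replicate activation of at least 40%, so every replicate reaches that level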;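 further: 0% = median of neutral control wells and 100% = median of IBMX positive control wells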
CFTR F508del cor: F508del CFTR correction, initial screen, CFBE line, single point. CFBE cells, YFP halide quenching; stimulated with forskolin plus potentiator P3; % fluorescence drop versus neutral controls. activity (quench increase), % at 7.58 µM. 0.36% of 350,000 active;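 active means mean added fluorescence quench of at least 8% versus neutral control, with both replicates also reaching 8%; inconclusive means only one of the mean or replicate conditions met; inactive means mean below 8% and not both replicates reaching 8%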;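 further: cells transiently co-express mutant CFTR-F508del with the halide-sensitive YFP; corrector assay measuring rescue of mutant channel to the surface after 24 h compound exposure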
DENV2 CPE: inhibitors of DENV2 cytopathic effect, primary screen, cell-based, plate reader, single concentration; DENV2-infected cells, cytopathic effect rescue; CPE inhibition, % at 9.99 µM; 1.7% of 350,000 active; AID 651640, 2012; in the data active means CPE inhibition above about 20%, passing the limit was not always enough; inconclusive means no clear call, values can overlap the other calls; tested in BHK-21 cells;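 further: 0% = median of neutral control wells and 100% = median of positive control wells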
E-sel inducer: E-selectin induction in HUVECs, primary screen, imaging, HUVEC, immunofluorescence imaging, single point; P16581; normalized: neutral wells 0, TNF-alpha wells 100; activation, % at 7.58 µM; 0.37% of 260,000 active; AID 686992, 2013;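 active means mean E-selectin-positive cell signal at least 10% of the positive control, reached in at least 60% of replicates, without over 20% cell loss; inconclusive means no rule given, readout overlaps actives, possibly toxicity-flagged; inactive means the rest, including those meeting only one limit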
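Test system – human umbilical vein endothelial cells (HUVEC), E-selectin induction · Input – 3,000 HUVEC seeded per well · Buffer or medium – EGM-2, gelatin · Compound dosing – single-point compound dose · Detection – immunofluorescence imaging · Measure – percent E-selectin-positive cells · Controls – TNF-alpha high, DMSO low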
Active calls of the source: *; u = inconclusive; x = no result shown; ! = a repeat was not active; [ ] = remark or other dose.

SMILES	ERAP1 inh	miR122 inh	GSIS activator	CFTR F508del cor	DENV2 CPE	E-sel inducer
C[C@H](CO)N1C[C@H](C)[C@@H](CN(C)C(=O)Nc2ccc(C(F)(F)F)cc2)Oc2c(NC(=O)Nc3ccccc3)cccc2C1=O	3.4	2.1[16.7 µM]	-34.2	-3.9	-3.3	0.5
COc1ccccc1C(CNC(=O)c1cccc(S(=O)(=O)N2CCCc3ccccc32)c1)N(C)C (stereo not drawn)	1.8	x	-38.6	-4.8	-0.5	-0.4
O=C(O)C[C@H]1C=C[C@@H](NC(=O)c2ccccc2F)[C@H](CO)O1	x	x	15.5	-0.7	u	-0.2
CCCCNC(=O)C1C(c2ccc(C(F)(F)F)cc2)=Nc2ccccc2N1C(=O)c1cccc2ccccc12 (stereo not drawn)	14.2	x	5.8	-1.1	28.5*	0.0
Cc1noc(C)c1NC(=O)Nc1ccc2c(c1)C(=O)N(C)[C@H]1CC[C@@H](CC(=O)N(C)C)O[C@@H]1CO2	-2.8	4.9[16.7 µM]	0.7	-0.6	-0.9	-0.1
Cc1ccc(S(C)=O)cc1-n1c(=O)n(Cc2ccccc2)c(=O)c2[nH]cnc21 (stereo not drawn)	-1.6	x	11.1	1.0	1.5	0.3
COC(=O)c1ccc2c(=O)[nH]c(CSc3nc(-c4ccc(F)cc4)cs3)nc2c1	x	x	57.9*	x	x	0.4
CCc1ccc(O)c(CNCCNCc2cc(CC)ccc2O)c1	-6.1	-3.9	-9.7	4.1	72.8*	-0.3
CCC(=O)Nc1ccc2c(c1)C(=O)N(C)C[C@@H](OC)[C@H](C)CN(C(C)=O)[C@@H](C)CO2	1.1	x	4.5	1.2	28.8*	-0.1
CC(C)NC(=O)Nc1ccc2c(c1)C(=O)N([C@@H](C)CO)C[C@@H](C)[C@H](CN(C)C(=O)CCC(F)(F)F)OCCCC[C@H](C)O2	-1.7	2.9[16.7 µM]	12.3	-0.5	8.5	0.8
CC(=O)c1ccc(-c2cnc3c(NC=O)cc(-c4ccc(C(=O)NC5CC5)cc4)cn23)cc1	-0.5	-12.6	0.0	-1.1	-0.4	-0.1
O=C(C[C@H]1CC[C@@H]2[C@H](COC[C@H](O)CN2C(=O)c2ccccc2)O1)Nc1ccccc1	0.7	-2.2[16.7 µM]	-1.3	4.0	6.6	0.0
Cc1c(C(=O)NCc2ccco2)oc2ccccc12	-0.3	2.4	4.4	-1.3	-3.9	48.4*
O=C(Cc1ccncc1)Nc1ccc2c(c1)[C@H]1C[C@@H](CC(=O)NC3CCCC3)O[C@H](CO)[C@H]1O2	-1.1	-6.1[16.7 µM]	-3.3	0.5	-6.2	0.0
COc1ccc(N2CCN(CC(O)COc3ccc(F)cc3)CC2)cc1 (stereo not drawn)	-0.7	-10.4	-6.4	1.0	51.9*	x
COc1ccc2c3c(n(C)c2c1)[C@@H](CO)N(C(=O)C1CC1)CC31CCN(C(=O)c2ccncc2)CC1	1.8	x	-14.0	2.6	13.5	-0.2
Nc1nn(-c2ccccc2)c(N)c1N=Nc1ccc2c(c1)OCO2	x	x	-11.8	x	x	x
COC(=O)C[C@@H]1C[C@H]2c3cc(NC(=O)c4cccnc4)ccc3O[C@H]2[C@@H](CO)O1	1.3	-1.4[16.7 µM]	-7.8	1.6	-1.3	-0.2
CCS(=O)(=O)N[C@@H]1C=C[C@H](CC(=O)Nc2ccc(-c3ccccc3)cc2)O[C@@H]1CO	1.9	-9.0[16.7 µM]	-5.1	0.9	70.3*	-0.5
CCC(=O)Nc1ccc(Cl)c(NC(=S)NC(=O)COc2ccc(Cl)cc2)c1	x	x	43.9*	x	x	x
C[C@@H]1CN([C@H](C)CO)C(=O)CCCn2cc(nn2)CO[C@@H]1CN(C)S(=O)(=O)c1ccc(Oc2ccccc2)cc1	0.3	1.1[16.7 µM]	13.3	-0.3	0.0	0.0
CCC(=O)Nc1ccc2c(c1)OC[C@H](C)N(Cc1ccncc1)C[C@@H](C)[C@@H](OC)CN(C)C2=O	-5.6	1.4[16.7 µM]	2.7	0.7	u	-0.1
COc1ccc(Nc2c3c(nc4ccccc24)CCC3)cc1	-3.0	5.0	74.1*	0.4	-7.4	-0.1
CC(=O)NC(c1ccc(Cl)cc1Cl)c1ccc2cccnc2c1O (stereo not drawn)	-4.2	x	x	10.0*	1.6	-0.1
CO[C@H]1CN(C)C(=O)c2cc(NS(=O)(=O)CC(F)(F)F)ccc2OC[C@H](C)N(Cc2cccnc2)C[C@@H]1C	0.5	x	1.6	-3.2	37.1*	-0.3
SMILES	ERAP1 inh	miR122 inh	GSIS activator	CFTR F508del cor	DENV2 CPE	E-sel inducer
CCOC(=O)c1c(C)[nH]c(C(=O)N/N=C/c2ccc(OC)c(OC)c2)c1C	-1.4	9.1	32.0	9.8*	2.6	x
C[C@@H]1CN([C@@H](C)CO)C(=O)c2cc(NC(=O)CCCN(C)C)ccc2O[C@@H](C)CCCCO[C@@H]1CN(C)C	x	-2.1[16.7 µM]	48.4	-0.4	x	-0.1
COCCNC(=O)c1ccc(CS(=O)(=O)c2c(Cl)cccc2Cl)o1	-3.4	-5.3	3.3	0.7	58.4*	x
COc1cc(OC)c2c(-c3cccc(-c4ccc(C(C)=O)cc4)c3)cc(=O)oc2c1	x	26.6	x	x	x	x
O=C(CSc1n[nH]c(-c2ccco2)n1)Nc1ccc(Br)cc1	-6.0	-2.3	8.6	1.8	30.3*	0.4
O=C(NN=C1CCCC1)c1cc(-c2ccccc2)n[nH]1	x	x	48.1*	x	x	-0.1
COc1ccc(C(C)=O)cc1Cn1c(C)c(C(=O)NCCC#N)sc1=O	x	x	0.9	-1.7	71.4*	x
O=C(NN=C1CCCCC1)c1cc(-c2ccccc2)n[nH]1	x	-1.1	33.6	x	x	x
C[C@@H]1CCCCO[C@@H](CN(C)C)[C@H](C)CN([C@@H](C)CO)C(=O)c2cc(NC(=O)NC3CCCCC3)ccc2O1	x	4.7[16.7 µM]	-4.1	1.7	x	-0.3
CS(=O)(=O)Nc1ccc2c(c1)[C@@H]1C[C@@H](CC(=O)NCc3ccc(-c4ccccc4)cc3)O[C@H](CO)[C@@H]1O2	x	0.7[16.7 µM]	-2.2	0.1	-7.7	-0.4
O=C(Nc1ccc(F)cc1)N1C[C@H]2[C@@H](c3ccccc31)[C@@H](CO)N2Cc1ccccc1	-1.4	0.0[16.7 µM]	9.9	-2.9	12.3	0.3
COc1ccc(NC(=O)N(C)C[C@H]2Oc3ccc(NC(=O)Nc4ccc(C(F)(F)F)cc4)cc3CC(=O)N([C@@H](C)CO)C[C@H]2C)cc1	3.0	200.8*[16.7 µM]	-23.8	1.7	-19.9	1.8
